From PubChem BioAssay
The list is not random: actives were taken first. Their share in the collection is about 2%.
SUMO1-SIM PPI: modulators of SUMO1 protein-protein interactions, primary screen, biochemical, uHTS; SUMO1 binding to a labelled peptide, TR-FRET, 1 h; inhibition, % at 20 µM; 0.33% of 360,000 active; in the data active means inhibition above about 37%
Target sequence (P63165 whole entry, looked up): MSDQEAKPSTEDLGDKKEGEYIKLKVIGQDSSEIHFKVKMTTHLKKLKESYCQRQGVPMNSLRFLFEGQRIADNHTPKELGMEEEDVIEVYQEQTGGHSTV
LMPTP block: LMPTP phosphatase inhibitors, primary screen, biochemical, fluorescence intensity, uHTS; inhibition, % at 20 µM; AID 651560, 2012; 0.22% of 360,000 active; recombinant LMPTP-A, OMFP fluorogenic substrate;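 active means compounds that cut the enzyme signal by at least half of the control window in the single-dose screen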
Target sequence (P24666 whole entry, looked up): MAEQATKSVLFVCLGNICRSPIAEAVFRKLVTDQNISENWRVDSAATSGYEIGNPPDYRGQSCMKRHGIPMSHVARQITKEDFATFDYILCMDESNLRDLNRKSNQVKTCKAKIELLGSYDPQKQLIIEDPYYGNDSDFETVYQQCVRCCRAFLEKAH
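Material: LMPTP-A; amount: 0.625 nM enzyme; doses: single 20 µM dose; times: reaction 50 min, room temperature, dark; technique: fluorescence intensity of OMFP turnover product; benchmarks: no-enzyme and uninhibited controls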
CSN deneddyl inh: inhibitors of CSN-mediated cullin deneddylation, primary screen, biochemical, fluorescence polarization, uHTS; COP9 signalosome complex subunit 5 (Homo sapiens), Q92905; Purified CSN, SCF-Nedd8-OG deneddylation; inhibition, % at 12.5 µM; 0.38% of 360,000 active; AID 651999, 2013;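 active means pattern-corrected inhibition above about 35%, with an unprinted fluorescence ratio check between 0.5 and 1.5, limit read from the data, passing the limit was not always enough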
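Schedule: reaction 90 min, room temperature / Assay system: HEK293T-derived human Csn5 enzyme / Input: Csn5 at 0.24 nM final / Measure: inhibition of Csn5 cleavage, % / Control set: substrate-only high control, full reaction low control / Technique: fluorescence polarization of the substrate / Buffer or medium: Tris/NaCl/DTT buffer, pH 7.5 / Reagent: SCFSkp2-Nedd8OG substrate at 10 nM final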
DNMT1 inh: human DNMT1 methyltransferase inhibitors, primary screen, biochemical, molecular beacon, fluorescence, HinP1I cleavage, uHTS; DNA (cytosine-5)-methyltransferase 1 (Homo sapiens), P26358; inhibition (reported as % activation of signal), % at 10 µM; 0.83% of 360,000 active; in the data active means inhibition above about 50%
STEP inh: STEP phosphatase inhibitors, primary screen, biochemical, fluorescence intensity, uHTS; AID 588621, 2011; 0.25% of 360,000 active; recombinant STEP, OMFP fluorogenic substrate; inhibition, % at 20 µM;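 active means inhibition at 20 µM, scaled per plate between control wells, above about 37%, limit read from the data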
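System: STEP (striatal-enriched tyrosine phosphatase) enzyme, cell-free; medium: Bis-Tris pH 6.0 buffer with DTT, detergent; dosing: 20 µM, 1% DMSO; times: reaction 20 min, ambient temperature; detection: fluorescence, 480/540 nm; read-out basis: normalized % inhibition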
Scp1 inh: Scp-1 phosphatase inhibitors, primary screen, biochemical, colorimetric, uHTS; Recombinant Scp1, phosphopeptide, malachite green phosphate absorbance; inhibition, % at 20 µM; 0.88% of 340,000 active; AID 493091, 2011;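 active means inhibition above about 50% at 20 µM, limit read from the data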
Target sequence (Q9GZU7 76-261 limits assumed): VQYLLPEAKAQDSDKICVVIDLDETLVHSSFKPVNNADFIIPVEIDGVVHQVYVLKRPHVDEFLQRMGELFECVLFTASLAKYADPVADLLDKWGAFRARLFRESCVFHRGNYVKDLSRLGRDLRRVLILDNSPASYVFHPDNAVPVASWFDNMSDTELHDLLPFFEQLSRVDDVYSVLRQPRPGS
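Material – SCP-1 phosphatase catalytic domain, residues 76-261 · Buffer or medium – Acidic Tris acetate buffer with magnesium and detergent · Also added – Phospho 17-mer peptide substrate · Compound – single 20 µM dose, 1% DMSO · Times – 45 min room-temperature reaction, 5 min colour, 30 min stabiliser · Technique – Phosphate-binding colour reagent, absorbance read at 630 nm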
Large screens that a line does not name were inactive.

CC(C)CCNC(=O)C1CCC(CNS(=O)(=O)c2ccc(Cl)cc2)CC1 (stereo not drawn)	none
CN(C)S(=O)(=O)c1ccc2c(c1)nc(CCC(=O)NCCc1ccc(Cl)cc1)n2C	none
N#CCCN(C(=O)COC(=O)Cc1ccc(Br)cc1)c1ccccc1	none
COc1ccc(C(=O)Nc2ccc(C(=O)N3CCCCC3C)cc2)c(OC)c1OC (stereo not drawn)	none
CC[n+]1c(C)sc2c3ccsc3ccc21	none
O=c1cc(CN2CCCCCCC2)c2ccccc2o1	LMPTP block 53 (no result: Scp1 inh)
CCCN(CCC)C1=CC(=[N+]2CCCC2)CC(C)(C)C1	Scp1 inh 77
Cc1ccc(CN2C(=O)C(CC(C)C)Nc3ncnc(N4CCCCC4)c32)cc1 (stereo not drawn)	CSN deneddyl inh 78 (no result: Scp1 inh)
CCC(C)[C@H]1CNC(=O)C(=O)N1CC1CCCCC1 (stereo partly drawn)	SUMO1-SIM PPI 46.6 (no result: DNMT1 inh, STEP inh, Scp1 inh)
COc1c(N2CCN(C(=S)NCc3ccccc3)C(C)C2)c(F)cc2c(=O)c(C(=O)O)cn(C3CC3)c12 (stereo not drawn)	LMPTP block 53
Cc1cc(C)cc(NC(=O)c2cccnc2)c1	none
C/C(Cn1nnc2ccccc21)=N\NC(=O)c1ccc(Br)cc1	none
O=C(O)CN1CCNCCN(CC(=O)O)CCNCC1	SUMO1-SIM PPI 59
COc1ccc(CCNC(=O)c2cc(-c3ccc(C)c(C)c3O)n[nH]2)cc1OC	SUMO1-SIM PPI 37
N#Cc1ccccc1C[C@H](N)C(=O)NC[C@H]1O[C@@H](n2ccc(N)nc2=O)[C@H](O)[C@@H]1O	none (no result: Scp1 inh)
Cc1cccc(NC(=O)CSc2nc(N)c(NC(=O)c3ccccc3F)c(=O)[nH]2)c1	none
COC(=O)c1sc(NC(=O)c2cc(-c3ccccc3)nc3ccccc23)c(C#N)c1C	STEP inh 91
CC(C)Nc1nc(Nc2ccccc2Cl)c2sccc2n1	none (no result: Scp1 inh)
COc1ccc2c(c1)CCc1c(C(=O)Nc3cc(C)n(Cc4ccc(Cl)cc4)n3)noc1-2	CSN deneddyl inh 91
CCS(=O)(=O)N1CCC(C(=O)NCc2ccc(OC)cc2)CC1	none
Cc1ccc(-c2ccc(/C=C3\C(=O)ON=C3c3ccccc3)o2)c([N+](=O)[O-])c1	DNMT1 inh 54
CC(Cc1c[nH]c2ccccc12)C(=O)O (stereo not drawn)	DNMT1 inh 73.0, Scp1 inh 66.3
O=C1C2C3C=CC(C3)C2C(=O)N1Nc1ccc([N+](=O)[O-])cc1[N+](=O)[O-] (stereo not drawn)	none
CC(=O)Nc1ccc(S(=O)(=O)NNc2ccc([N+](=O)[O-])cc2)cc1	none
Cc1cccc(-n2ncc(C#N)c2N)c1	none
CC[N+](CC)(CC)CCOc1cccc(OCC[N+](CC)(CC)CC)c1OCC[N+](CC)(CC)CC	Scp1 inh 96
COc1ccc(Nc2cc(C)c3c(O)cccc3n2)cc1	LMPTP block 79
CC(=O)Nc1ccc(NC(=O)CCCc2c[nH]c3ccccc23)cc1	none
Nc1ccn(CCCNCC(c2ccccc2)c2ccccc2)c(=O)n1	none (no result: Scp1 inh)
Cc1cc(C(=O)COC(=O)c2cc(O)c3ccccc3c2O)c(C)n1CC1CCCO1 (stereo not drawn)	Scp1 inh 74
C=C(C)C(=O)Nc1cccc(C2=NOC3(C2)C[C@H](C(N)=O)N(C(=O)CC#N)C3)c1 (stereo partly drawn)	Scp1 inh 57 (no result: SUMO1-SIM PPI, LMPTP block, CSN deneddyl inh, DNMT1 inh, STEP inh)
CCCCn1nnnc1C(c1cc2ccccc2o1)N1CCCN(C(=O)OC(C)(C)C)CC1 (stereo not drawn)	none (no result: DNMT1 inh, STEP inh, Scp1 inh)
Cc1c(NC(=O)C2CCCCC2)cc(C(=O)N2CCOCC2)cc1[N+](=O)[O-]	none
COc1cc(/C=C2/C(=O)c3cccc([N+](=O)[O-])c3C2=O)c(Br)cc1O	Scp1 inh 69
O=c1[nH]nc(CNc2ccc(O)cc2)c2ccccc12	SUMO1-SIM PPI 55
O=[N+]([O-])c1ccc(-c2nc(Nc3ccc(O)cc3)c3ccccc3n2)cc1	none
COc1ccc2c(c1)c(/C=C/c1cc[n+](C)cc1)cn2C	CSN deneddyl inh 74
CCCCC1CC(CSc2ncn[nH]2)OC1=O (stereo not drawn)	none
O=C(CCN1C(=O)/C(=C/c2ccccc2F)SC1=S)NCCCn1ccnc1	none
O=C(COC(=O)c1cc(-c2ccco2)nc2ccccc12)NCc1ccccc1	none
Cc1nc(NC(=O)c2ccccc2)sc1-c1csc(NCCc2ccccc2)n1	CSN deneddyl inh 40
O=C(CCN1C(=O)/C(=C/c2ccccc2Cl)SC1=S)NC1C=CS(=O)(=O)C1 (stereo not drawn)	DNMT1 inh 54.3
O=C1c2c(O)cccc2Cc2cccc(O)c21	DNMT1 inh 95
COc1ccc(C(=O)Nc2nnc(CC(=O)N/N=C/c3ccc(O)cc3O)s2)cc1	SUMO1-SIM PPI 79 (no result: Scp1 inh)
CCOc1ccccc1NC(=S)N(CCC(C)C)C1CCN(C(C)=O)CC1	none
C#CCn1c(=O)cc(C)c2ccccc21	none
Cc1ccc(Nc2cc(C)c3c(O)cccc3n2)cc1C	LMPTP block 67
COc1cccc(C2C(C(C)=O)=C(C)Nc3ncnn32)c1 (stereo not drawn)	SUMO1-SIM PPI 38
Cc1ccc(/C=C2\C(=O)ON=C2c2ccccc2)o1	none
CCn1cc(C(=O)O)c(=O)c2cnc(N3CCN(C(=S)NC(=O)c4ccccc4)CC3)nc21	LMPTP block 56
C=CCNC(=S)NNC(=O)c1ccncc1	none
OCCNc1c2ccccc2nc2ccccc12	DNMT1 inh 59
CCOc1cc(C(=O)OCC(=O)c2c(C)[nH]c3ccccc23)ccc1OCC(=O)N1CCOCC1	SUMO1-SIM PPI 39
CCCc1ccc(Oc2cc(C)nc(N3CCOCC3)n2)cc1	CSN deneddyl inh 94
O=C([C@H](Cc1ccccc1)N1C(=O)c2ccccc2C1=O)N1CCOCC1	none
O=C(NC1CCS(=O)(=O)C1)c1ccc(S(=O)(=O)N2CCCCC2)cc1 (stereo not drawn)	none
Cc1cc(C(=O)NC2CCC(O)CC2)c(C)o1 (stereo not drawn)	CSN deneddyl inh 89
